Experimental data taken from the EternaBench riboswitch data.

Tested on: MS2 coat protein
Assay: apparent Kd, MS2 coat protein; higher = weaker binding; RNA-MaP array; FMN 200 µM where present
Summary of the method: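 Designs were transcribed by stalled E. coli RNA polymerase on Illumina sequencing-chip clusters. They were titrated with SNAP-549-labelled MS2 coat protein from 0.7 or 1.5 nM, doubling to 3 µM, in 100 mM Tris-HCl pH 7.5, 80 mM KCl, 4 mM MgCl2, BSA, DTT, yeast tRNA and Tween-20, without and then with constant ligand. The apparent Kd is the median of filtered per-cluster fits after normalisation of green signal to red-channel RNA signal and control-cluster median Fmax.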

[1] = designed as: ON switch for flavin mononucleotide, no ligand
[2] = ligand present: flavin mononucleotide, designed as: ON switch for flavin mononucleotide
[3] = designed as: OFF switch for flavin mononucleotide, no ligand
[4] = ligand present: flavin mononucleotide, designed as: OFF switch for flavin mononucleotide

Row | Sequence | apparent Kd [1] | apparent Kd [2] | apparent Kd [3] | apparent Kd [4]
1 | AGCUAUUAAUCAGGAUAUAGGGACAUGAGGAUCACCCAUGUGUACAUGAUAAAAUGUGAUCACGUCUAGAAGGGAUUACUAACA | 0.077 µM | 0.0798 µM |  | 
2 | AAGUAUAGAGGAUAUAGUAGGUACAACAUGAGGAUCACCCAUGUUCUUCAUAACGUAUUUCUAGAAGGCUGAUAAA |  |  | 0.156 µM | 0.353 µM
3 | UCCUCACAUGAGGAUCACCCAUGUGAGGAUAUCAGCGCGUACGGGUUUCCGUAGUGUUUGAGAAGGCAUUUGGG |  |  | 0.0166 µM | 0.029 µM
4 | AUGAGGUCAGGAUAUGCAUGGCGGGACUUGCGUCGUGGCGUGCAGAAGGGACAUGAGGAUCACCCAUGUGGAGC |  |  | 0.0734 µM | 0.169 µM
5 | GUAGCUCCUGACAUGAGGAUCACCCAUGUUCAAUUAUUAAAUCAGGAUAUCGGCUAGAAACUAGCCGAGAAGGGAUAUGCUACU | 0.00513 µM | 0.00597 µM |  | 
6 | UUGGACGUCGUAGGAUAUGUAGGAUAUUCCUACAUGAGGAUCACCCAUGUUGACAAGGAAGAAGGACAGAAGGACGAUGUCCAU | 0.00537 µM | 0.00337 µM |  | 
7 | ACAUGAGGAUCACCCAUGUAAUGAAGGGUACUAUACUAAACGUAGGAUAUCGAUGUAAGAUUGUACGAGAAGGACGAUUGCCUU |  |  |  | 0.0388 µM
8 | UGAGCCUCGUGAGGAUAUACAUGAGGAUCACCCAUGUAAAUGAAAGAUAGCUCGAAACGAGCAAAGUAGAAGGCACGAGGCUCA |  |  | 0.0171 µM | 0.0272 µM
9 | UAAUAGGGAGGAUAUCCAAUAUAUGACAUGAGGAUCACCCAUGUUUCCACUCGUACCUCCGGAGAAGGCCCAUAAU |  |  | 0.021 µM | 0.0187 µM
10 | AGUACUCAAAGAGUACCCAUACGGACAUGAGGAUCACCCAUGUAGGAUAUGCUACUCAAAGAGUAGUAGAAGGACAUGUUCCUC |  |  | 0.0124 µM | 0.0436 µM
11 | UCAUGUUAGCAGGAUAUGCUAUUUAUCUUUUAUGCAGAAGGGCUUACAUGAGGAUCACCCAUGUAUUAAGUCUU |  |  | 0.0189 µM | 0.0525 µM
12 | AAAAUUUAUUGAGGAUAUUCAUACACUGUAUACGGAGAAGGCAAACAAUCAUGAGGACAUGAGGAUCACCCAUGUUGUGACCAU | 0.0185 µM | 0.0122 µM |  | 
13 | CGCGAAAACAUAGGAUAUUGUUACAUGAGGAUCACCCAUGUCAACCAUGUAGCUCGAAUUGUUGACAAGAAGGAUGAGGUCGCG | 0.0483 µM | 0.103 µM |  | 
14 | UGUCAGAUGGUAGGAUAUUCAUAUCGAGUGACCCUUUCAUAACAUGAGGAUCACCCAUGUCGGUGGGAGAAGGGCCGUAUGGUG |  |  | 0.0298 µM | 0.0303 µM
15 | CCAGUGCGGGUGGUAUGGCUAACAUGAGGAUCACCCAUGUUGCAGGAUAUCGGCCAGAUUGGGCGCGAGAAGGGCAACGCUGAA |  |  | 0.0866 µM | 0.0326 µM
16 | GAGUUGAACGAGAAGGCCACUACAUGAGGAUCACCCAUGUCGUAGAGUAUUGGAGGAUAUCGAUAGGCGUCUCAUGAGGACAUA |  |  | 0.0251 µM | 0.0134 µM
17 | AAUAUGUUGCAGAAGGCUAUAUUGUGGUAGUACCUCAUGACAUGAGGAUCACCCAUGUUUGUGUUGGAGGAUAUGCAAUAUAUU |  |  | 0.0162 µM | 0.0649 µM
18 | AGAUGACAAUGUCAUCUUCGUCGGACAUGAGGAUCACCCAUGUAGGAUAUGCUACUCAAAGAGUAGCAGAAGGACAUGUGUCUU |  |  | 0.0197 µM | 0.0411 µM
19 | CCCGGCGUGUCGCUACGCCGAGAGCAGGAUAUUCCGCCGUGAUCUACAUGAGGAUCACCCAUGUGGAAGAAGGGCUACACAAAA |  |  | 0.0143 µM | 0.121 µM
20 | GUCUCGAUGUAAGGAUAUGCAGUGGAUAACACUGCAGAAGGUACAUGAGGAUCACCCAUGUAUAUGAAAGAUAAUAAACGAGAC |  |  | 0.0144 µM | 0.0198 µM
21 | GGCGCAGCGGAGAAGGACGUGGCUCGCCACCACGUAGGAUAUCCCUGUGUACCGAAUUGUUACAUGAGGAUCACCCAUGUGGAC | 0.00616 µM | 0.00628 µM |  | 
22 | GUCCUCGGCGAGGAUAUCGGGCGGGUUUUUGUUUGAGAAGGCGUGACAUGAGGAUCACCCAUGUGGCGCGUGGG |  |  | 0.0416 µM | 0.0593 µM
23 | AUCAGCUCGUCAGGAUAUACGUCACUGCGUCAGCAGUGUGGUAAGAUCACAUGAGGAUCACCCAUGUAGAAGGGACGAGCUGAC |  |  | 0.0142 µM | 0.306 µM
24 | GACUGAUUGUAGAAGGUACUUGACAAUAUAUUUAAUUAUUGUAGACAUGAGGAUCACCCAUGUAGUAAGGAUAUACUUAUAACA | 0.0184 µM | 0.00996 µM |  | 
25 | ACAUGAGGAUCACCCAUGUAUACAUAGGAUAUUGGUGAUCAGGGAUGUUUUACAGGAUAUGUCUGCGAGAAGGAUGCAAGAUGU | 0.398 µM | 0.069 µM |  | 
26 | AUCCCGAUAGUAGGAUAUUUCUGCAGUUGUGGUUAGAUCGCCCUACAUGAGGAUCACCCAUGUAGAGAGAAGGACUGUGGUUAU |  |  | 0.0057 µM | 0.00854 µM
27 | AAAGCAACAUGAGGAUCACCCAUGUAGGAUAUCGCUAUUGUAAUCAUGAAACAUGAUUACAAUAGCGAGAAGGACAUAUGCUAA |  |  | 0.00926 µM | 0.0108 µM
28 | CUUCGACAUGAGGAUCACCCAUGUCAGGAUAUUGUUUAUCUGGUGUUGUCCAGAUAUGCAAGAAGGGAUGUGUG |  |  | 0.0384 µM | 0.0381 µM

Row | Sequence | apparent Kd [1] | apparent Kd [2] | apparent Kd [3] | apparent Kd [4]
29 | AAUAAACACACAGGAUAUAGCAUCGACGUUGCGAACUUAGCGACGUCGAUGCUAGAAGGGUGAAAACAUGAGGAUCACCCAUGU | 0.0733 µM | 0.0192 µM |  | 
30 | GAAAAGUCAGGAUAUGCAGAUAAAAAAACGAAAAAAAAUCUGCAGAAGGGACAUGAGGAUCACCCAUGUAAAAG |  |  | 0.0353 µM | 0.0746 µM
31 | GUCAGGUCGUGAGGAUAUACAACACUGCUUCGGCAGUGUAUUAAGAUCACAUGAGGAUCACCCAUGUAGAAGGCACGAGCUGAU |  |  | 0.0141 µM | 0.21 µM
32 | UGUGUUAUCGGAGGAUAUCGAUAUCAAACAUGAGGAUCACCCAUGUUGAGGAUCACCCAUGUCCACGAGAAGGCCGGCGUAGUG | 0.0181 µM | 0.0183 µM |  | 
33 | UUUUACUUAGGAUAUACAUUUUUUUAUUUAUUUAUAAUAUUACAUGAGGAUCACCCAUGUAGAAGGGAGAUUUU |  |  | 0.077 µM | 0.0634 µM
34 | UUACUAUAACAGAAGGGUAGAUAGUAUAUAGAUGCAGGAUAUGUUACAUGAGGAUCACCCAUGUUUCACCCACAUGAGGAUCAC |  |  | 0.032 µM | 0.0703 µM
35 | UUACUCAUGUAAGGAUAUGCAGCCGCUUCGGCUGCAGAAGGUACUAUAAUACAUGAGGAUCACCCAUGUCUUUUUAAUUUAGAC | 0.0827 µM | 0.0365 µM |  | 
36 | UUUUGGUAAGGAUAUGCGUAGAUCUCGGAAACGAGAUCUACGCAGAAGGUACAUGAGGAUCACCCAUGUUGAUU |  |  | 0.0242 µM | 0.0833 µM
37 | UUAAUUUGAGGAUAUACAUUUAACCACAUGAGGAUCACCCAUGUAAUAUCAUGUAUUUGUGUAGAAGGCAGAAUGC |  |  | 0.0188 µM | 0.0175 µM
38 | CGAUGAGUAGGAUAUGCGUCGGAUGCAUCUGCAUGUCACUUACAUGAGGAUCACCCAUGUAGAAGGGCUCGUUC |  |  | 0.019 µM | 0.026 µM
39 | AGAAACUACGAGAAGGACAUAUGAUUCUUCAGAUACAUGAGGAUCACCCAUGUAGGAUAUCGUAGUUUCAGGAUCGUGAGAUCA |  |  | 0.014 µM | 0.0977 µM
40 | GAUCCUUCUGUUAGGAUAUGCUACGGGCUUCCGCAGCAGAAGGAACAUGAGGAUCACCCAUGUCAAAUAAAAUC |  |  | 0.0371 µM | 0.168 µM
41 | GGGUACAUCGGAGGAUAUCAUGUAAAUACAUGAGGAUCACCCAUGUCGAUGGAGACAUCGGAGAUUGAGAAGGCCGAUGUACCC | 0.178 µM | 0.00958 µM |  | 
42 | GUAGUGUGAGGAUAUGAUUAAUAGAAGGGAAUGCGACUGCAUCAGAAGGCACAUGAGGAUCACCCAUGUAUGAA |  |  | 0.0195 µM | 0.0292 µM
43 | CAAUUUAGCGAGAAGGAGCGCCCGUAGGUACAUGAGGAUCACCCAUGUCCUUUGUGCUCUACGCGCUAGGAUAUCGAGAAACAG |  |  | 0.0135 µM | 0.0987 µM
44 | UUGGACGUUGUAGGAUAUGUAGGAUAUUCCUACAUGAGGAUCACCCAUGUUGACAUGGAAGAAGGACAGAAGGACGAUGUCCAU | 0.277 µM | 0.00532 µM |  | 
45 | AACUGCGCAUGAGGAUAUCCCGGACAUGAGGAUCACCCAUGUAAGCACAAGGGAGAAGGCAUGUGCCUCAAUUAGUUCCCACAA | 0.0619 µM | 0.00708 µM |  | 
46 | GUCAGCUCGUGAGGAUAUACAACCCUGCUUCGGCAGUGUAUUAAGAUCACAUGAGGAUCACCCAUGUAGAAGGCACGAGCUGAU |  |  | 0.0103 µM | 0.146 µM
47 | GGGUACAUCGGAGGAUAUCAUGUAAAUACAUGAGGAUCACCCAUGUCGAAGGAGACAUCGGAGAUUGAGAAGGCCGAUGUACCG | 0.0877 µM | 0.579 µM |  | 
48 | AUGUUGUCAGGAUAUCUUACAUAACAAUCGUUGUUACCAUUGGAGAAGGGACAUGAGGAUCACCCAUGUUAGCC |  |  | 0.0208 µM | 0.023 µM
49 | CUUUCGUGAGGAUAUGUGGCUUCGAUCGUGAGAUCGAGAAAACAGAAGGCACAUGAGGAUCACCCAUGUUCCUC |  |  | 0.041 µM | 0.515 µM
50 | CAGUACUGAGGAUAUACAUGAGGAUCACCCAUGUGCUUUAGCUAGGAUACUAGCAUUAGUAGAAGGCAGUACUG |  |  | 0.0123 µM | 0.0215 µM
51 | GUAGCAUACCGAGGAUAUUCAUAUAAUAAAUAAACAUGAGGAUCACCCAUGUGGCGAAAGCCUAGGGAGAAGGCGGAAUGCUAC | 0.24 µM | 0.0226 µM |  | 
52 | UUACAUACAAAGGUACAUGAGGAUCACCCAUGUUUGUUGGGAAGAAGGGUAACAGUACUACACAUACAGGAUAUUUCACAAAUA | 0.0868 µM | 0.0564 µM |  | 
53 | UCUGCAUAGUCAGGAUAUGCAAAAUUUAUUUUCUUCGGAAAAUAAAUAACAUGAGGAUCACCCAUGUAGAAGGGACUGUGCAGA |  |  | 0.0169 µM | 0.0147 µM
54 | GGUACUCAAAGAGUACCAAUACGAACAUGAGGAUCACCCAUGUAGGAUAUGCUACUCAAAGAGUAGCAGAAGGACAUGUACCUA |  |  | 0.0175 µM | 0.0992 µM
55 | AACAUUCUAUCUCAGGAUAUCAUGUCAAAGACAUGAGGAUCACCCAUGUACCAGGAAACUGGUUAUGAGAAGGGAGAUAGAAUGA | 1.22 µM | 0.227 µM |  | 
